# An excerpt weighted towards active compounds, which were near 2.6% of everything screened.
# core dimer inh: HCV core protein dimerization inhibition; inhibition, % at 5 µM; TR-FRET GST/Flag-core106 dimerization, 1536-well; 300,000 compounds, 0.33% hits;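 active = inhibition above the mean of all tested compounds plus 3 SD, set per screening campaign, cut at about 45% in these data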
#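 System – GST-tagged and Flag-tagged HCV core protein residues 1-106 · Repeats – one well for each compound · Technique – TR-FRET 671 and 617 nm emission · Doses – one concentration, 5 µM, in 0.5% DMSO · Times – 4 h, 22.5 °C incubation · Also added – Eu donor and XL665 acceptor anti-tag antibodies · Measure – percent inhibition of core106 dimerization signal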
# ABHD5 PLIN5 PPI: inhibitors of human ABHD5-perilipin-5 interaction; Split G. princeps luciferase complementation, luminescence, 4 h; inhibition, % at 4 µM; 360,000 compounds, 0.78% hits;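 active = inhibition above the mean inhibition across every tested compound plus 3 SD, cut at about 22% in these data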;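 also: 0% = DMSO only wells and the 100% control is not disclosed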
# Target sequence (Q00G26 whole entry, looked up): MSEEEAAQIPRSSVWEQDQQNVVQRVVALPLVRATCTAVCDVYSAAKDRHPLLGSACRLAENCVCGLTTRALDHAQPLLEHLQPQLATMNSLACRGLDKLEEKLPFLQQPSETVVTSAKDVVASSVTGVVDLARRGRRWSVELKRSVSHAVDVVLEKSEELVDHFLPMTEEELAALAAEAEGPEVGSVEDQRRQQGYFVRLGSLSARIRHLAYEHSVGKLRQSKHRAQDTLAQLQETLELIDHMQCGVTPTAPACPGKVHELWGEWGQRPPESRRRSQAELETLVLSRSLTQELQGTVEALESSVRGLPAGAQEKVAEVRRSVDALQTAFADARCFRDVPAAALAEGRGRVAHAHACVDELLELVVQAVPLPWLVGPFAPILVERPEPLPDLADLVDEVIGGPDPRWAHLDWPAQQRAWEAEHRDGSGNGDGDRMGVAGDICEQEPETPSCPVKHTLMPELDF
# Target sequence (Q8WTS1 whole entry, looked up): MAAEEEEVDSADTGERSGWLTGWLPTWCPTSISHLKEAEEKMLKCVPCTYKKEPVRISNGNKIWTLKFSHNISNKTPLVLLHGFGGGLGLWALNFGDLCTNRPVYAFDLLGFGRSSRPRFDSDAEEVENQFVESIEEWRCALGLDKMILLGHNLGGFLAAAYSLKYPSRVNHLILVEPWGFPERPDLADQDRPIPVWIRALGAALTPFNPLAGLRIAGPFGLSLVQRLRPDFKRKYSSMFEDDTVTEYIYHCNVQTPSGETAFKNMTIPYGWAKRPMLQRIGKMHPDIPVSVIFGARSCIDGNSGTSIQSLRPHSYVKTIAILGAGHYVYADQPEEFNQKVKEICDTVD
# rCAG binder: molecules binding r(CAG) RNA repeats; r(CAG) RNA repeat, TO-PRO-1 dye displacement fluorescence; inhibition, % at 3 µM; 370,000 compounds, 1.3% hits;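 active = inhibition above the plate cutoff, the mean of all test compounds on that plate plus 3 SD, cut at about 35% in these data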;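 also: 0% = DMSO alone and 100% = 100 µM mitoxantrone as full dye displacement; higher means more dye released from RNA so lower well fluorescence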
# NadD block: NadD (S. aureus) enzyme inhibition | inhibition, % at 20 µM | purified NadD enzyme, colorimetric absorbance read-out | 360,000 compounds, 0.78% hits | AID 602399; in the data active = inhibition above about 26%
# NadD conf: confirmation of Staphylococcus aureus NadD inhibitors; shares compounds with NadD block; purified S. aureus NadD, colorimetric enzyme assay; inhibition, % at 20 µM; 2,000 compounds, 13% hits; AID 624309; in the data active = inhibition mostly above about 42%, no sharp cut-off; inactive = mostly below about 42%
# Numbers without * were called inactive; · = no result given.
SMILES,core dimer inh,ABHD5 PLIN5 PPI,rCAG binder,NadD block,NadD conf
CCc1ccc(NC(=O)CSc2nc3ccsc3c(=O)n2CCC(=O)O)cc1,2.0,0.2,23.1,6.9,·
CCN(CC)S(=O)(=O)c1ccc(C(=O)/C=C/c2ccc(-c3ccc([N+](=O)[O-])cc3)o2)cc1,23.6,6.2,18.9,51.7*,9.1
CCOc1ccc(CCN2C(=S)N([C@@H](CC(C)C)CN3CCCC3CN3C(=S)NC[C@@H]3Cc3ccc(O)cc3)C[C@@H]2CC(C)C)cc1 (some centres not stated),·,-5.4,5.7,36.4*,6.8
COc1ccc(Cc2c(-c3ccccc3)nc3ccc(Br)cn23)c(C)c1,·,-11.8,20.4,15.7,·
COc1cccc(OCc2ccc(Cn3nc(NC(=O)NCCc4ccc(OC)c(OC)c4)c4ccccc43)cc2)c1,·,-3.7,4.2,-4.0,·
CCOc1ccc(CCN2C(=S)N([C@@H](Cc3ccc(O)cc3)CN3CCC[C@@H]3CN3C(=S)NC[C@@H]3Cc3ccccc3)C[C@@H]2Cc2ccc(O)cc2)cc1,·,19.1,17.7,45.1*,41.2
Cc1ccc(CNC(=O)CC(C)S(=O)(=O)c2ccc3c(c2)NC(=O)CO3)cc1 (configuration not stated),10.5,-5.2,-2.3,-2.4,·
N#Cc1c(-c2ccco2)cc(-c2ccc(F)cc2)nc1N,23.4,-1.3,27.3,51.9*,1.1
Cc1c(C(=O)OC/C(O)=C(\C#N)c2nc3ccccc3[nH]2)oc2ccc(Br)cc12,8.3,3.4,7.6,43.1*,4.3
O=C(Nc1ccc(S(=O)(=O)Nc2nccs2)cc1)c1ccncc1,·,-9.1,2.2,4.2,·
Cc1c(-c2cccc(Cl)c2)nc2ccccc2c1C(=O)OC/C(O)=C(\C#N)c1nc2ccccc2[nH]1,14.8,-1.7,10.7,70.2*,-1.3
CC1(C)CC[C@]2(C(=O)O)CC[C@]3(C)C(=CC[C@@H]4[C@@]5(C)CC[C@H](O)C(C)(C)[C@@H]5CC[C@]43C)[C@@H]2C1,23.2,1.8,3.0,29.5*,10.3
CCn1c2ccccc2c2cc(NC(=O)CSc3nnc(-c4ccc(OC)cc4)n3N)ccc21,6.3,2.8,8.5,30.1*,32.8
COc1ccc(Cn2ccc3ccc(-c4ccc5ccn(C(=O)c6ccccc6)c5c4)cc32)cc1,·,·,9.6,·,·
COc1cc(/C=C2\C(=N)N3N=C(C)SC3=NC2=O)cc(Cl)c1OCCOc1ccc(NC(C)=O)cc1,16.4,-0.8,14.1,5.4,·
COc1ccc([C@H]2C(C#N)=C([S-])N[C@](C)(O)[C@@H]2[n+]2ccccc2)cc1,·,-0.5,9.8,44.8*,38.7
Cc1ccccc1NC(=O)c1sc2nc3c(c(-c4ccco4)c2c1N)CCCC3,5.6,-2.1,7.2,32.6*,4.1
CCOc1ccc(-c2csc(/C(C#N)=C\c3ccc(O)c([N+](=O)[O-])c3)n2)cc1,23.1,-5.3,1.9,48.1*,15.7
Nc1ccc2nc(-c3ccccc3)[nH]c2c1,-18.0,2.3,2.2,-0.9,·
CCCCCCCCCCCCN1CCSCCS1(=O)=O,·,·,2.1,·,·
COC(=O)[C@]12C[C@H](CC(=O)NCC34CC5CC(CC(C5)C3)C4)C(=O)N(CCc3ccc(OC)c(OC)c3)C1=C[C@H](COCc1ccccc1)O[C@@H]2C,·,·,9.6,·,·
CCCCn1c(-c2ccc(Cl)c(Cl)c2)nc2cc3[nH]c(=O)c(C(C)C)nc3cc21,21.1,-12.8,9.2,37.6*,15.6
O=C1Cc2c(-c3ccccc3)cc(-c3cccc(Cl)c3)nc2-c2ccccc2N1,·,-0.6,-0.3,37.1*,1.8
COc1cc(/C=C2\SC(=O)N(Cc3ccc(Cl)cc3)C2=O)cc([N+](=O)[O-])c1O,·,4.1,11.5,37.3*,11.3
COCCCN1C(=O)C(CC(=O)NC(c2ccccc2)c2ccccc2)CC(C(=O)N2CCCCCC2)=C1C (configuration not stated),·,3.1,-0.3,9.6,·
SMILES,core dimer inh,ABHD5 PLIN5 PPI,rCAG binder,NadD block,NadD conf
CC(=O)NC(CC(=O)OC(C)C(=O)Nc1ccc(Cl)cn1)c1ccccc1 (configuration not stated),-3.2,3.4,-5.8,1.7,·
Cc1c(CC(=O)O)c(=O)oc2c(C)c(OCc3ccc(F)cc3F)ccc12,7.3,-12.1,6.6,6.0,·
CCCCCCCCCC(=O)NNC(=O)c1c(O)c2ccccc2n(CCC)c1=O,0.0,-5.6,3.6,38.1*,0.4
COc1cc2c(cc1NC(=O)CN1CCN(S(=O)(=O)c3ccc(C)cc3)CC1)oc1ccccc12,9.3,17.2,0.5,32.8*,8.5
CC(C)C[C@@H](CN1CCC[C@H]1CN1C(=O)C(=O)NC[C@@H]1Cc1ccccc1)N1C[C@H](Cc2ccc(O)cc2)N(CC2CCCCCC2)C(=O)C1=O,·,20.5,9.0,40.5*,32.9
CN(C)c1ccc(-c2cccc(C3CC=CC4C3C(=O)N(Cc3ccccc3)C4c3ccc4ccccc4c3)c2)cc1 (configuration not stated),15.2,-1.8,5.5,31.5*,13.1
COc1cc(/C=C/c2ccc3c([N+](=O)[O-])cccc3n2)ccc1OCC(=O)O,0.8,2.3,9.3,3.5,·
CC(=O)Nc1ccc(N2CCOCC2)c(S(=O)(=O)Nc2ccccc2Cl)c1,·,-4.9,11.0,-0.1,·
COC(=O)c1cc2c(c3c4cc(F)ccc4n(S(=O)(=O)c4ccc(C)cc4)c13)C(=O)N(Cc1ccc(C(F)(F)F)cc1)C2,·,·,7.5,·,·
Cc1ccc(Cl)cc1N1CCN(C(=O)Cc2cn(C)c3ccccc23)CC1,7.1,0.6,-6.0,2.2,·
COc1ccc(S(=O)(=O)N(C)c2ccc(C(=O)NCc3ccccn3)cc2)cc1,-4.4,-1.1,-4.4,-3.3,·
Nc1c(Cl)cc(-c2csc(N3CCCC3c3nc4cc(Cl)c(Cl)cc4n3CCCO)n2)cc1Cl (configuration not stated),-71.3,-7.8,13.6,14.0,·
COC(=O)C12C=C3CC(c4ccc(C)s4)=C3C(=O)N1Cc1[nH]c3ccccc3c1C2 (configuration not stated),·,·,6.4,·,·
Cc1ccc(S(=O)(=O)c2ncccc2N)cc1,5.1,6.3,-2.2,0.8,·
O=c1c2ccccc2nc(/C=C/c2c[nH]c3ccccc23)n1-c1ccc([N+](=O)[O-])cc1,19.8,5.4,3.0,40.5*,-0.6
CC(C)C[C@@H](CN1CCCC1CN1C(=S)NC[C@@H]1Cc1ccccc1)N1C[C@H](Cc2ccc(O)cc2)N(CCc2ccccc2)C1=S (some centres not stated),·,4.5,17.4,45.2*,12.5
COc1ccc(C)cc1-n1c(SCC(=O)Nc2cc(C)on2)nc2sc(C)c(C)c2c1=O,4.6,2.8,10.4,36.5*,35.0
O=C(COc1ccccc1/C=C1/NC(=O)NC1=O)Nc1ccccc1,-1.1,-0.5,1.0,9.0,·
CCOc1cc(/C=N/NC(=O)CNc2ccc(C)cc2)ccc1OC(=O)c1ccccc1,25.9,1.3,10.9,32.5*,12.5
COc1ccc(-c2ccc3[nH]c4c(c3c2)CCN2C(=O)[C@@H]([C@H](C)O)[C@@H](N(C)C(=O)Nc3cc(Cl)cc(Cl)c3)C[C@@H]42)cc1,·,-0.4,11.4,30.6*,23.4
CCOC(=O)[C@]12CCCC=C1N(CCc1ccc(OC)c(OC)c1)C(=O)[C@H](CC(=O)N1CCSCC1)C2,·,8.3,-0.4,·,·
